To fix the notation:
B1: tRNA (parent)
chain: GUUCCGUUGGCGUAAUGGUAACGCGUCUCCCUCCUAAGGAGAAGACUGCGGGUUCGAGUCCCGUACGGAACG

This sample holds only a part of the variants without activity.

Variants of B1 are the subject of this data set. The data set can be described thus: yeast fitness relative to wild type (ratio to wild type); higher = fitter; tRNA-Arg(CCU), competitive growth, 37 C, YPD. Put shortly:
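For this measurement, the tRNA-Arg(CCU) gene was varied by chemical synthesis at a 3% per-site mutation rate across 69 sites, and each variant was placed at the native genomic locus in Saccharomyces cerevisiae. The pooled strains went through a 24-hour competition in YPD at 37°C in six parallel replicates, with amplicons from start and end populations read by 100-nucleotide paired-end sequencing. Darwinian fitness relative to wild type followed from the change in each genotype's frequency. Genotypes needed ≥ 100 starting reads, and estimates < 0.5 were set to 0.5.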
Turning to C11G C24G C60A G68A, the yeast fitness is no more than 0.5.

As to A15G A20U G68A, the yeast fitness turned out to be 0.545.

Turning to C4A C31G C46U, the yeast fitness was 0.677.

C34A G44A G52A C55U: the yeast fitness is 0.53.

Regarding C24U G52A G56A, the yeast fitness was found to be 0.703.

Take G25A C66G: the yeast fitness amounted to 0.962.

For A21G C31G C66A, the yeast fitness stood at 0.505.

Turning to A20C A21G G50C A65C, the yeast fitness was no more than 0.5.

G9C C46U G63A: the yeast fitness is 0.69.

As to G6A C11G C22G C49A G51A, the yeast fitness was no more than 0.5.

Regarding C34U G41C A69G, the yeast fitness was no more than 0.5.

C29G U47C: the yeast fitness is 0.75.

As for U7A A15U A36C A37U A43C C46U C49G G50A, the yeast fitness is no more than 0.5.

Consider C5G U13C A21C A57U A65U G68C, for which the yeast fitness is no more than 0.5.

Regarding A14U U28A U59C C60G, the yeast fitness is no more than 0.5.

Turning to C34A G41A C55G C66U, the yeast fitness is no more than 0.5.

In the case of G6A G17C C31A A36U, the yeast fitness stood at 0.53.

Regarding G41A A65G G67A, the yeast fitness was 0.635.

In the case of C11A C31G C62G, the yeast fitness worked out at 0.506.

In the case of C5U A21G A42U U54G, the yeast fitness was 0.533.

For C24A A70U, the yeast fitness came out at 0.596.

Turning to C11U U19G C66A, the yeast fitness came to 0.54.

On to G44C C60A, for which the yeast fitness turned out to be 0.572.

With G44C C49G U64A, the yeast fitness is no more than 0.5.

In the case of U7C G9A U13C A21U G56A, the yeast fitness is no more than 0.5.

For the variant C61G C66G, the yeast fitness came to 0.625.

As for C11G A42U A43C, the yeast fitness is no more than 0.5.

Turning to C5G G18A G25A A42G, the yeast fitness is no more than 0.5.

For G12C C60U A70C, the yeast fitness was no more than 0.5.

For the variant A36U C60U, the yeast fitness was 0.566.

As for G6A A21C U47A G56A, the yeast fitness is no more than 0.5.

C24A A43C A69U: the yeast fitness was no more than 0.5.

Take G9C G39C A45C: the yeast fitness is no more than 0.5.

For the variant A15U C49G C55U A65U, the yeast fitness turned out to be 0.56.

Regarding U8G G41A C60G, the yeast fitness was no more than 0.5.

G18C C29U C34U: the yeast fitness is no more than 0.5.

For the variant A21C C27U C49U G58C C61A A65U A69U, the yeast fitness was no more than 0.5.

As for C27U C49G, the yeast fitness is 0.916.

For the variant U8C C22G C60A, the yeast fitness came to 0.609.

With U2A G17C C22G A40C, the yeast fitness is no more than 0.5.

For the variant A36G G51A, the yeast fitness was 0.744.

As for U7A A36G A40G G56C C62A, the yeast fitness was no more than 0.5.

On to A15C G17A G18A A36C, for which the yeast fitness was no more than 0.5.

For the variant A20G C24U, the yeast fitness worked out at 0.9.

Regarding C22U G25A G67C, the yeast fitness stood at 0.535.

In the case of U2G C5G C34G C49G, the yeast fitness was determined as 0.505.

Consider A21C C34U U64A, for which the yeast fitness was no more than 0.5.

Turning to C24G C62U A65G, the yeast fitness was found to be 0.558.

On to C5A A20G C29A G51C G67C, for which the yeast fitness was no more than 0.5.

Regarding C31G A37C G52C C61A C66U, the yeast fitness was determined as 0.527.

As for C11U G39C G68C, the yeast fitness is no more than 0.5.

As for A20U A37G, the yeast fitness came out at 0.892.

As for C5A A14U A21C C61U, the yeast fitness is no more than 0.5.

With C55G A69U, the yeast fitness is 0.636.

For the variant G25A C46U C66U, the yeast fitness was 0.778.

In the case of G41A G52A A69C, the yeast fitness was 0.53.

Take C11U A15C A36C A37U: the yeast fitness is no more than 0.5.

For the variant G9C U53C, the yeast fitness worked out at 0.59.

Regarding C11U A20C C29G, the yeast fitness was 0.568.

As for C11U U32A A70C, the yeast fitness amounted to 0.614.

On to C4A G51C, for which the yeast fitness is 0.547.

Take C11A G18A G58A U64C: the yeast fitness was no more than 0.5.

For the variant U7A U32A, the yeast fitness turned out to be 0.588.

For the variant C49A C60A, the yeast fitness was 0.52.

Consider C27U C31A U35C C55G C66U A70C, for which the yeast fitness is no more than 0.5.

As for G10A C49A, the yeast fitness was determined as 0.521.

As to C31A U35C G41A A57G, the yeast fitness was no more than 0.5.

Regarding C27G U28A A65U, the yeast fitness is no more than 0.5.

Turning to A15G C29U, the yeast fitness was 0.952.

With C49U U59C C61U, the yeast fitness amounted to 0.618.

C11A G17C A36G G41C A45G C49U: the yeast fitness is no more than 0.5.

For C4G G17A A45C, the yeast fitness is no more than 0.5.

For the variant A20U A36G A43U, the yeast fitness is 0.601.

Take U7C G68A: the yeast fitness is 0.87.

On to G6A U13G, for which the yeast fitness was 0.731.

In the case of C4U C11A A37C G67C, the yeast fitness is no more than 0.5.

With G67U A69U, the yeast fitness was found to be 0.887.

Consider C4U G9C, for which the yeast fitness stood at 0.688.

In the case of C5A G10C G12A G23A, the yeast fitness is no more than 0.5.

For the variant C29G C30G C49U, the yeast fitness amounted to 0.66.

For the variant U26C C46U C62U, the yeast fitness turned out to be 0.718.

Regarding A20G G41C A70U, the yeast fitness is 0.622.

With A20G A40U G52A C55A, the yeast fitness is 0.529.

With A42G C49U, the yeast fitness turned out to be 0.801.

With C11U U28C U32G, the yeast fitness worked out at 0.569.

G9A C11A A20U G23A G51A: the yeast fitness is no more than 0.5.

As for U3C G10C C27U G68C, the yeast fitness was no more than 0.5.

Consider C4G U7G C29A A65C, for which the yeast fitness is no more than 0.5.

In the case of C22U C31U A45U C55U A70U, the yeast fitness was no more than 0.5.

On to C4G A65U G68U, for which the yeast fitness was determined as 1.11.

In the case of G23C C27G C61U, the yeast fitness was no more than 0.5.

Regarding A20U C30U C34G U53C A57U G67C, the yeast fitness was no more than 0.5.

As for U3C A45U C49G, the yeast fitness was 0.678.

Turning to U8C C49G C62A, the yeast fitness is no more than 0.5.

Take C11G U26A U35A G67C: the yeast fitness is no more than 0.5.

On to G10C A37C, for which the yeast fitness is 0.622.

For A21G C27G C33G, the yeast fitness is no more than 0.5.

U64A: the yeast fitness was found to be 0.972.

As for U2A C11G G51A C60U, the yeast fitness was no more than 0.5.

U53G C66U: the yeast fitness came to 0.604.

For the variant U8A C31G A57C C61U, the yeast fitness came out at 0.506.

Consider U13A A15C U54G C66G G67C, for which the yeast fitness was no more than 0.5.

On to G6A A20C C31U C33G, for which the yeast fitness was no more than 0.5.

In the case of G10A U35A G56A, the yeast fitness turned out to be 0.617.

As to G9A C34G U47C, the yeast fitness is no more than 0.5.

Consider U26C A69C, for which the yeast fitness was 0.885.

As to C5U U47A G68C, the yeast fitness stood at 0.534.

Turning to U7C U32C C33G A70G, the yeast fitness is no more than 0.5.

Consider U3G A14C C24G A36G, for which the yeast fitness was no more than 0.5.

On to C4G C34U C49A U54C A69U, for which the yeast fitness is no more than 0.5.

As to C5G A15C C22A G63A A65G, the yeast fitness is no more than 0.5.

For the variant U8G G23C, the yeast fitness was no more than 0.5.

For A14U A40U U54A A70G, the yeast fitness came to 0.568.

In the case of A43U G50C A65C, the yeast fitness was determined as 0.556.

For C29G G44A G56C C62A G67C, the yeast fitness is no more than 0.5.

With G17U C46A, the yeast fitness came to 0.785.

With U13G C30U C55A, the yeast fitness was no more than 0.5.

On to G10C C22A, for which the yeast fitness came out at 0.705.

Take G6C G39A: the yeast fitness was determined as 0.86.

Regarding C4A U8C C24G G44C G68U, the yeast fitness is no more than 0.5.

Turning to U2C C27G G51A, the yeast fitness is no more than 0.5.

On to U26C A36G A69C, for which the yeast fitness was 0.736.

Consider U7A A15U A40G G48A G68C, for which the yeast fitness was no more than 0.5.

U32C G52A: the yeast fitness is 0.76.

With C4G U26A C27U A43G C55U C62U, the yeast fitness was 0.589.

Regarding A21C C62U C66A, the yeast fitness is no more than 0.5.

Take A14U G23C C29G G51A G56C: the yeast fitness was no more than 0.5.

With U13A C22G G25C C27U C30G A36G C55A A69U, the yeast fitness is no more than 0.5.

Turning to G12A A20U C62U A65G, the yeast fitness is no more than 0.5.

On to U3G C5G A20C, for which the yeast fitness was no more than 0.5.

Regarding G18C C60U, the yeast fitness is no more than 0.5.

Turning to U3A A65C, the yeast fitness was found to be 0.879.

In the case of G9C G12C C24U C34U C49G, the yeast fitness turned out to be 0.658.

In the case of U26C A36C A45G U54C, the yeast fitness is no more than 0.5.

With G6U C27U G56A C61U, the yeast fitness was no more than 0.5.

As for C11U G52A C60A, the yeast fitness worked out at 0.593.

U7A G10C C22U C27G C61A C62U A65U A69C: the yeast fitness was no more than 0.5.

Take A14C A21C C46A C49U: the yeast fitness is no more than 0.5.

Turning to G23C G50A, the yeast fitness was 0.726.

Consider G6A C22G A45C G52C A57U A69C, for which the yeast fitness was no more than 0.5.

Consider G18A C30U C60G, for which the yeast fitness was no more than 0.5.

On to C4G G17A C29U C62U, for which the yeast fitness is no more than 0.5.

For the variant C11U C66U A69G, the yeast fitness is 0.639.

For the variant A20G C27A A40G A45C, the yeast fitness was no more than 0.5.

Consider C5G U8A A15G G41C U47A, for which the yeast fitness was no more than 0.5.

For C31G C46G G50A, the yeast fitness is 0.552.

On to C11U U28A G58C A70C, for which the yeast fitness was no more than 0.5.

For the variant A40U U64C, the yeast fitness stood at 1.08.

Consider C24A C60U C61G G67A, for which the yeast fitness was 0.614.

As to C31G U35C C46U, the yeast fitness was 0.582.

For C5U U8C G41C A69U, the yeast fitness is no more than 0.5.

With U7G C30U G38A G50A, the yeast fitness came to 0.589.

Turning to C4A A70G, the yeast fitness amounted to 0.93.

In the case of G9A G17A C22G A40G G41C, the yeast fitness was no more than 0.5.

For C5U G18C C22U G50A U54C, the yeast fitness was no more than 0.5.

In the case of C5U A14U C31A C46U G48A C49U, the yeast fitness was 0.568.

In the case of C5U G18A A37C C61U, the yeast fitness was no more than 0.5.

As for U7C A14G C33G G68C, the yeast fitness is no more than 0.5.

For the variant G12A C24A U26A C31A G67A, the yeast fitness is no more than 0.5.

Turning to U8G A14G G25A A36G A42U G68C, the yeast fitness is no more than 0.5.

For A20U A21U, the yeast fitness is 0.61.

For U19C G48C C66U, the yeast fitness worked out at 0.712.

Take C34A G39C A40C G56C C61G C62G: the yeast fitness is no more than 0.5.

As for U3C C11A C31A C49G G58C, the yeast fitness is no more than 0.5.

In the case of G10A C33G A70U, the yeast fitness was no more than 0.5.

In the case of C11U U28A C33G, the yeast fitness worked out at 0.619.

Turning to C4U A21C C31A G56C, the yeast fitness is no more than 0.5.

The record behind these values is the RNAGym collection of RNA variant scans (doi:10.1126/science.aae0568).
